Holding throughout (format): ADME, organism-based
The nature of data set [1]: Cumulative radioactivity exerted by [131 I ]L-HML-NGA in the urine at 24 hour postinjection of [131 I ]L-HML-NGA and [125 I ]MPH-NGA. As to conditions: in vivo. The gist of the method: (§1)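 Mice received one i.v. co-injection of the dual-isotope NGA mixture, 9 µg of each radioiodinated protein, and were housed in metabolic cages for 24 h. Cumulative urine and feces were collected and counted. Values are % injected dose, mean (SD) of five animals, with a Student's paired t-test between the two co-administered conjugates.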

Data set [2] has as its system Mus musculus. The data set is described as follows: The biodistribution time for [131 I ]L-HML-NGA radioactivity after concomitant administration of [131 I ]L-HML-NGA and [125 I ]L-HML-IT-NGA in mice. It is expressed as percent injected dose per stomach. As to conditions: in vivo. The gist of the method:
(§2)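 Six-week-old male ddY mice were given one i.v. co-injection of a 131I/125I-labelled NGA pair, each diluted to 90 µg/mL protein in 0.1 M PBS pH 6.0 and mixed 1:1, giving 9 µg of each radioiodinated NGA per mouse. Groups of five were killed at 5, 15, 30 min, 1 h and 3 h. Organs were weighed and counted in a well counter. Values are % ID per organ, blood as % ID/g, mean (SD).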

The species named for data set [3] is Homo sapiens. Kind of data set: The percent protein-bound radioactivity in NGAfractions following incubation of radioiodinated [131 I ]L-HML-NGA in human serum after 6 hours. Conditions: in vivo. In outline: (§3)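 Conjugates were diluted to 0.5 mg/mL in 0.1 M PBS pH 6.0, and 20 µL was added to 230 µL of freshly prepared human serum. Samples were incubated at 37 °C and taken at 1, 3, 6 or 24 h. Protein-bound fraction (Rf 0) was separated from small metabolites (Rf 0.6-0.9) by paper chromatography in methanol-water 4:1. Protein-bound radioactivity was divided by the initial radiochemical purity. Values are mean (SD).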

In data set [4] the test system is Mus musculus. Kind of data set: The biodistribution time for [131 I ]L-HML-NGA radioactivity after concomitant administration of [131 I ]L-HML-NGA and [125 I ]D-HML-NGA in mice. It is expressed as percent injected dose per neck. Conditions: in vivo. The gist of the method: as §2
Data set [5] deals with Mus musculus. Kind of data set: The biodistribution time for [131 I ]L-HML-NGA radioactivity after concomitant administration of [131 I ]L-HML-NGA and [125 I ]MPH-NGA in mice. It is expressed as percent injected dose per liver. Ent after 1 hour. Conditions: in vivo. In outline: as §2
Data set [6] in a line: Cumulative radioactivity exerted by [131 I ]L-HML-NGA in the urine at 24 hour postinjection of [131 I ]L-HML-NGA and [125 I ]MIH-NGA. As to conditions: in vivo. In outline: as §1
For data set [7], the species on record is Homo sapiens. Kind of data set: The percent protein-bound radioactivity in NGAfractions following incubation of radioiodinated [131 I ]L-HML-NGA in human serum after 1 hour. In outline:
as §3

Data set [8] relates to Mus musculus. The data set is described as follows: The biodistribution time for [131 I ]L-HML-NGA radioactivity after concomitant administration of [131 I ]L-HML-NGA and [125 I ]L-HML-IT-NGA in mice. It is expressed as percent injected dose per intestine. Conditions: in vivo. The gist of the method: as §2
Data set [9] is filed under the species Homo sapiens. Kind of data set: The percent protein-bound radioactivity in NGAfractions following incubation of radioiodinated [131 I ]L-HML-NGA in human serum after 3 hours. As to conditions: in vivo. The gist of the method:
as §3

Data set [10] relates to Mus musculus. Kind of data set: The biodistribution time for [131 I ]L-HML-NGA radioactivity after concomitant administration of [131 I ]L-HML-NGA and [125 I ]MPH-NGA in mice. It is expressed as percent injected dose per gram of blood tissue. As to conditions: in vivo. In outline: as §2
Data set [11] relates to Mus musculus. The data set is described as follows: Biodistribution time for compound radioactivity after concomitant administration of compound and [125 I ]MIH-NGA in mice was expressed as % injected dose per liver after 15 min. As to conditions: in vivo, 0.25 h. In outline: as §2
Data set [12] concerns Mus musculus. Kind of data set: The biodistribution time for [131 I ]L-HML-NGA radioactivity after concomitant administration of [131 I ]L-HML-NGA and [125 I ]MIH-NGA in mice. It is expressed as percent injected dose per gram of blood tissue. As to conditions: in vivo. The gist of the method:
as §2

Data set [13] concerns Mus musculus. Kind of data set: The biodistribution time for [131 I ]L-HML-NGA radioactivity after concomitant administration of [131 I ]L-HML-NGA and [125 I ]L-HML-IT-NGA in mice. It is expressed as percent injected dose per neck. Conditions: in vivo. The gist of the method:
as §2

“And” between values parts separate entries of the source, which are not always exact repeats. Equal values may be shown once.

`N[C@@H](CS)C(=O)SC1CC(=O)N(CCCC[C@H](NC(=O)CNC(=O)c2cccc([131I])c2)C(=O)O)C1=O` (stereo partly drawn): the Radioactivity in data set [1] was 84.45%; in the data set with Mus musculus [2], 0.17% and 0.46% and 0.3% and 0.35%; in the data set filed under Homo sapiens [3] it was 98.39%; in the data set on Mus musculus [4] it was 0.13% and 0.28% and 0.17% and 0.12% and 0.05%; in the data set on Mus musculus [5], 4.29%; in data set [6], 87.32%. Also, the Radioactivity in the data set listed under Homo sapiens [7] is 99.78%; with Mus musculus [8] it was 0.35% and 2.3% and 4.98% and 5.54% and 5.14%; in the data set filed under Homo sapiens [9], 99.07%; in the data set with Mus musculus [10], 1.22% and 3.14% and 1.28% and 0.54% and 0.31%; in the data set on Mus musculus [11], 54.33%; with Mus musculus [12], 1.22% and 2.93% and 1.48% and 0.58% and 0.43%. In addition, in the data set on Mus musculus [13], the Radioactivity was 0.07% and 0.25% and 0.21% and 0.03%.

The values above are taken from ChEMBL document CHEMBL1130118, “A novel radioiodination reagent for protein radiopharmaceuticals with L-lysine as a plasma-stable metabolizable linkage to liberate m-iodohippuric acid after lysosomal proteolysis” (J Med Chem, 1997).
